# High-throughput results (PubChem BioAssay)
# Measles CPE – compounds protecting cells from measles virus cytopathic effect, primary screen, measles RdRp inhibitor project, single point, MLSMR library, absorbance. Measles virus-infected cells, CPE protection. protection (pct of control), % at 4 µM. hit rate 1.5% among 140,000. AID 841, 2007; in the data active = protection mostly above about 24%, no sharp cut-off; inactive = mostly below about 26%
# PTK2B oligo ant – antagonists of Pyk2 self-association, primary screen, Q293 cells, FERM NanoBiT luminescence, HTS; z-score (the deposit names both 25 µM and 10 µM); AID 1347419, 2020; stronger effect = lower value; hit rate 0.83% among 99,000;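 active = Z-score of -3 or lower, scaled per plate to the spread of control and sample wells; inactive = z-score above -3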;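 note: negative z-score means lost luminescence so less FERM oligomerization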
# Cav3 T inh – Cav3.2 calcium influx blockers – cell-based, Fluo-4 calcium fluorescence, FDSS, MLSMR library, primary screen; B-score at 10 µM; hit rate 4% among 100,000; Cav3.2-expressing cells; stronger effect = lower value; Voltage-dependent T-type calcium channel subunit alpha-1H (Homo sapiens), O95180;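 active = single-dose well whose peak fluorescence ratio is a statistical outlier from its plate by either plate-standardised score or position-corrected B-score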
# Rev-RRE block – HIV-1 Rev-RRE binding inhibitors, primary screen, biochemical, FRET, protein-RNA interaction. P05866. Rev peptide-RRE RNA binding. inhibition, % at 8 µM. hit rate 0.79% among 97,000;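 active = inhibition above the screen-wide mean plus 3 SD, cut at about 35% in these data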;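 note: 0% = median DMSO wells and 100% = median Neomycin B control wells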
#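 Test system: Cy5-tagged RRE RNA duplex with fluorescein-tagged Rev peptide | Read-out: % inhibition of FRET ratio versus controls | Probe or stimulus: Labelled Rev peptide | Incubation: 5 min RNA-compound premix plus 15 min binding step, 25 °C | Technique: FRET fluorescence readout | Benchmarks: DMSO low control, neomycin B high control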
# Phagocyt inh – inhibitors of macrophage phagocytosis, primary screen, imaging, J774A.1 cells, IgG beads. J774A.1 macrophage IgG-bead phagocytosis. inhibition, % at 5 µM. hit rate 0.07% among 110,000;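 active = inhibition above the mean of the plate negative controls plus 5 SD, cut at about 13% in these data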;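 note: phagocytic index as fraction of beads internalized from green versus red external bead signal; plate controls were DMSO negative control for no effect and cytochalasin-D positive control for full effect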
# hDAT+cocaine – changed hDAT dopamine uptake under cocaine IC80, either direction, primary screen, cocaine antagonist project, cell-based, LLC-PK1 hDAT, [14C]-dopamine uptake, MLSMR; B-score at 10 µM; LLC-PK1 hDAT cells, [14C]-dopamine uptake with cocaine IC80; actives deviate in either direction; hit rate 1.3% among 110,000;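 active = Z score or B-score, a plate-position-corrected score, falls beyond the plate's 99.7% confidence bounds, in either direction; inactive = both scores lie inside the 99.7% bounds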;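 note: scored against the spread of the other compound wells on the same plate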
# Target sequence (Q01959 whole entry, looked up): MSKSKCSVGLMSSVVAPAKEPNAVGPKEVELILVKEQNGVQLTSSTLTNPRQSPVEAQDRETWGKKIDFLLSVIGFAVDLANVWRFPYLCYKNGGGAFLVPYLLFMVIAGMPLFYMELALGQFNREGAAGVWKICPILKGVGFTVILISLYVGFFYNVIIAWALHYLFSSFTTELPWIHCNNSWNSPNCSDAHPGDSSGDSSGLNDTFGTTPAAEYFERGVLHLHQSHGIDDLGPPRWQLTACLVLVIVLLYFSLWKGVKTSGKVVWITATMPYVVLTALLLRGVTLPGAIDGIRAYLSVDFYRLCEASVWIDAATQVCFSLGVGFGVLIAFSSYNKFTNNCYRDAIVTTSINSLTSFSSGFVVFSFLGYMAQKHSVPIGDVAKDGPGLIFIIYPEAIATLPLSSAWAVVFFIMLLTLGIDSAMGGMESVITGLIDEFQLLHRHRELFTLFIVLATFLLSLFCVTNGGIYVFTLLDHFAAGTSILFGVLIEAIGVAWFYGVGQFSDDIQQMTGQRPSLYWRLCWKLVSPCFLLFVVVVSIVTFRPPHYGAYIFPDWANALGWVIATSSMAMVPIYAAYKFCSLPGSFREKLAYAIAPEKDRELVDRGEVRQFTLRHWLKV
# Starred values were filed as active, the others as inactive; nt = no result given; [ ] = another dose, or the depositor's remark. Sampled rows, rich in hits. Any-hit rate of the full collection: about 5.9%.
SMILES,Measles CPE,PTK2B oligo ant,Cav3 T inh,Rev-RRE block,Phagocyt inh,hDAT+cocaine
CC(=O)Nc1ccccc1-c1nc2ccc(C(=O)N3CCN(c4cc(C)ccc4C)CC3)cc2[nH]c1=O,3,nt,-3.7*,-1,0,0.5
COC(=O)c1ccc(C(=O)OC)c(NC(=O)CN(C)Cc2ccccc2)c1,8,nt,nt,nt,-2,nt
Cc1noc(C)c1COC(=O)Cc1ccc(Cl)c(Cl)c1,40*,1.1,nt,9,1,nt
COc1ccc(CC(=O)Oc2cc(C)[nH]c(=O)c2[N+](=O)[O-])cc1,36,nt,nt,nt,-3,nt
CCC(=O)NC(=S)Nc1ccccc1C(F)(F)F,nt,0,0.55,-2,nt,-0.88
CCOCCN1CCN(c2c(CC)c(C)nc3cc(-c4cc(OC)cc(OC)c4)nn23)CC1,6,-0.81,nt,9,nt,2*
COc1ccc(CNC(=O)CSCc2cnn(-c3ccccc3)c2-n2cccc2)cc1,3,-0.41,-7*,-1,-1,0.21
COc1cc2cc(/C=C/C(=O)c3ccco3)c(Cl)nc2cc1OC,16,0.1,-1.7,79*[fluorescence artefact?],0,0.86
COC(=O)c1cc(Br)c(=O)n(Cc2ccco2)c1,37*,-0.68,1.1,5,0,0.43
O=C(Nc1ccccc1)N(CCc1nc2ccccc2[nH]1)C1CCCC1,1,-0.44,-2.6,7,-1,-0.2
C=CCn1c(NC(=O)c2ccccc2Cl)c(C#N)c2nc3ccccc3nc21,10,-0.34,-7*,20,-1,0.19
CC(=O)c1c(O)cc(=O)n(-c2ccccc2)c1-c1ccc(C)cc1,16,-0.39,1.1,2,nt,-0.89
CCOC(=O)C1CCN(CC(=O)Nc2c(C(=O)OC)[nH]c3ccccc23)CC1,11,nt,2.3,5,-1,-8.2*
Cc1oc2ccc(NS(=O)(=O)c3cccc4cccnc34)cc2c1C(=O)OC(C)C,7,nt,nt,nt,0,nt
CNC(=O)CSc1nc2nc(C)cc(C)n2n1,5,0,-0.24,10,0,-1.5
O/N=C1\CCCC\C1=C/c1ccccc1,12,nt,nt,nt,0,nt
COC(=O)Nc1ccc(S(=O)(=O)N2CCCc3ccccc32)cc1,2,-1.9,-6.1*,6,0,0.12
CC(=O)Nc1nc(NC(=O)/C=C/c2ccccc2)n(-c2ccccc2)n1,4,nt,nt,nt,0,nt
CCCC/C(C)=N/NC(=O)c1cn(-c2ccccc2)nc1-c1ccccc1,9,nt,nt,nt,-5,nt
O=C(CCS(=O)(=O)c1cccc2nsnc12)NCc1ccccc1,6,-0.27,nt,3,nt,-8.2*
O=C(O)CCc1ccc(-c2cccs2)n1NC(=O)c1ccc(Cl)cc1Cl,18,1.4,-0.13,4,0,0.77
O=C(N[C@@H](Cc1ccccc1)C(=O)O)c1c(F)c(F)c(F)c(F)c1F,nt,nt,1.5,nt,nt,0.6
O=C(CSc1nnc(-c2ccccn2)n1Cc1ccco1)c1ccc(Cl)cc1,6,-0.55,-5*,8,0,-0.28
COc1ccc(NC(=O)C(CCCCNC(=O)OC(C)(C)C)NC(=O)OCc2ccccc2)cc1 (configuration not stated),5,nt,nt,nt,-7,nt
Cn1c(N)c(C(=O)COC(=O)CNS(=O)(=O)c2ccc(Cl)c(Cl)c2)c(=O)n(C)c1=O,7,nt,nt,nt,-4,nt
SMILES,Measles CPE,PTK2B oligo ant,Cav3 T inh,Rev-RRE block,Phagocyt inh,hDAT+cocaine
O=C(c1ccc(S(=O)(=O)N2CCCC2)cc1)N1CCCc2ccccc21,36*,0.07,0.54,-2,0,-0.12
CCCCCC(=O)N/N=C/c1ccc(N(C)C)cc1,16,nt,nt,nt,-7,nt
CCOC(=O)CN(C(=O)CSc1nnc(Cc2ccccc2)n1-c1ccc(C)cc1)c1ccccc1,15,-1.4,-8.4*,-2,nt,2.7*
O=C1[C@@H]2[C@@H]3C[C@@H]([C@H]4ON=C(c5ccc(OCc6ccccc6)cc5)[C@@H]34)[C@@H]2C(=O)N1c1ccc2c(c1)OCO2,6,nt,nt,nt,2,nt
N#CNC(=Nc1cccc(F)c1)SCc1ccccc1F,25,nt,nt,nt,1,nt
COC(=O)CCC(=O)OC1(C)C(=O)C=C2C=C(C3CC3)N(Cc3ccccc3)C=C2C1=O (configuration not stated),nt,nt,1.1,nt,nt,-2.3*
CC(=O)c1ccc(NS(=O)(=O)c2ccc(C)cc2)cc1,7,-0.2,-0.79,3,-1,0.05
Cc1nnc2sc(-c3ccncc3)nn12,21,0.53,-0.084,6,0,-0.35
CCSc1nnc(NC(=O)CCn2c(=O)oc3ccccc32)s1,nt,nt,-0.66,nt,nt,-0.25
CC(C)c1nc(NCC2CCCO2)c(C#N)c2c1COC(C)(C)C2 (configuration not stated),5,-1.2,-3.5*,6,4,1.2
CC(C)CCNC(=O)C(c1ccco1)N(Cc1cccs1)C(=O)Cn1nnc2ccccc21 (configuration not stated),1,-3.1*,-4.7*,nt,-1,2.3
CN1c2ccccc2C(C)(C)[C@]12C=Cc1cc(O)ccc1O2,3,-0.89,-0.085,10,0,1.4
COc1ccc(C(=O)NC(=S)NNC(=O)Cc2cccs2)cc1,1,0.16,-4.9*,4,-4,0.14
O=C(COC(=O)c1cccc(S(=O)(=O)N2CCc3ccccc32)c1)Nc1ccc(Cl)cn1,35*,nt,nt,nt,nt,nt
O=C(Nc1ccn(Cc2ccccc2F)n1)c1ccc(COc2ccc(Br)cc2)cc1,49,1.1,-4.6*,9,nt,0.074
O=C(Nc1ccc(S(=O)(=O)N2CCCC2)cc1)C1COc2ccccc2O1 (configuration not stated),14,nt,-1.2,nt,nt,-0.11
Cc1ccc(CN2C(=O)[C@H]3Cc4c([nH]c5ccccc45)C(C)(C)N3C2=O)cc1,nt,nt,-0.97,nt,nt,0.59
O=C1C2C3C=CC([C@@H]2C(=O)N1Cc1cccnc1)C31CC1 (some centres not stated),45*,-0.3,0.82,7,nt,0.056
CCCN(CC(=O)Nc1ccccc1C)C(=O)/C=C/c1cccs1,23,nt,nt,nt,-4,nt
O=C(CCc1nc(-c2ccccc2F)no1)NCCc1ccccc1Cl,28,1.3,-7.8*,10,-1,0.015
O=C(Nc1ccc(N2CCCCC2)c(Cl)c1)c1cccnc1,61*,0,-0.82,1,-1,0.028
COc1cccc(-n2c(SCC(=O)NCCc3ccccc3)nnc2-c2ccoc2C)c1,7,-1.6,-8*,nt,-1,0.55
COC(=O)c1cccc(NC(=O)c2nn(C)c(=O)c3ccccc23)c1,11,-0.89,0.016,nt,-1,1.5
